Measurements as given in ChEMBL document CHEMBL2331443, “Synthesis and biological evaluation of a new class of 4-aminoquinoline-rhodanine hybrid as potent anti-infective agents” (Eur J Med Chem, 2013).
pIC50: −log10 of the molar value. Values after ≈ are worked out from the molar mass of the structure shown.

Tests used:
Plasmodium falciparum [1] = test: Antimalarial activity against Plasmodium falciparum K1 assessed as parasite growth inhibition after 72 hrs by MSF assay; type: functional, organism-based; details: K1, 72 h
How it was run: (§1)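 P. falciparum cultures in RPMI-1640-FBS; DMSO stock 5 mg/ml diluted in medium, duplicate wells; 1.0% parasitized cell suspension at 0.8% parasitemia. Incubated 37 °C, 5% CO2 air mixture, 72 h. Lysis buffer with 2× SYBR Green I added, 1 h at 37 °C. Fluorescence read at 485 ± 20 nm excitation / 530 ± 20 nm emission; IC50 by logit regression.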

[2] = Selectivity index, ratio of CC50 for african green monkey Vero cells to IC50 for Plasmodium falciparum K1; type: functional
Plasmodium yoelii = test: Antimalarial activity against Plasmodium yoelii infected in erythrocytes assessed as inhibition of beta-hematin formation after 16 hrs by BHIA assay; type: functional, cell-free
How it was run: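 Plasma from infected animal blood at 50% parasitemia (cardiac puncture into 2.0% citrate, spun 5000 rpm, 10 min, 4 °C). Reaction in 1.0 mL: 100 mM sodium acetate pH 5.1, hemin as substrate, plasma, 1–20 µg compound; controls without compound. Triplicate, 37 °C, 16 h, rotary shaker. Pellet washed, dissolved in 2 N NaOH, absorbance 400 nm; IC50 by nonlinear regression of dose-response.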

Plasmodium falciparum [3] = test: Antimalarial activity against Plasmodium falciparum 3D7 assessed as parasite growth inhibition after 72 hrs by MSF assay; type: functional, organism-based; details: 3D7, 72 h; how it was run: as §1
[4] = Cytotoxicity against mouse bone marrow derived macrophage assessed as growth inhibition after 48 hrs by MTS assay; type: cell-based
How it was run: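 Macrophages washed, plated at 10^5 cells per well in supplemented DMEM, 37 °C, 5% CO2, medium changed every 3rd day, used after 5 days. Compounds added in antibiotic-free, FBS-supplemented DMEM for 48 h at 37 °C, 5% CO2. MTS added for 2 h, absorbance 490 nm; DMSO wells taken as 100% survival.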

[5] = system: Mycobacterium tuberculosis; test: Antitubercular activity Mycobacterium tuberculosis H37Rv assessed as growth inhibition after 4 weeks; type: functional; details: 672 h
How it was run: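 M. tuberculosis H37Rv from Lowenstein-Jensen culture, harvested in N-saline with 0.05% Tween-80 and made single-cell with glass beads. Working inoculum 2 × 10⁷ cfu/mL spread on drug-containing slanted solid medium. Incubated 37 °C for 4 weeks, watching for colonies. Drug-free tubes as control, isoniazid as reference. MIC taken as the lowest concentration giving complete growth inhibition at this inoculum.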

Vero = test: Cytotoxicity against african green monkey Vero cells assessed as growth inhibition after 24 hrs by MTS assay; type: cell-based; details: Chlorocebus sabaeus
How it was run: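 Vero cells plated at 20,000 per well in MEM with antibiotics + 10% FBS, allowed to adhere overnight at 37 °C, 5% CO2. Compound dilutions added in MEM + 10% FBS; known toxic compound positive control, DMSO negative control. After 24 h, MTS added, 2 h at 37 °C, absorbance 490 nm; DMSO wells taken as 100% survival.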

Compound	pIC50 (Plasmodium falciparum [1])	Ratio CC50/IC50 [2]	IC50 (Plasmodium yoelii)	pIC50 (Plasmodium falciparum [3])	pIC50 [4]	MIC [5]	pIC50 (Vero)
O=C1/C(=C/c2ccc([N+](=O)[O-])cc2)SC(=S)N1CCCNc1ccnc2cc(Cl)ccc12	7.34	180.38	3.23 µg/mL (≈ 6.66 µM)	7.63			
O=C1/C(=C/c2cccc([N+](=O)[O-])c2)SC(=S)N1CCCNc1ccnc2cc(Cl)ccc12	7.30	106.4	3.93 µg/mL (≈ 8.1 µM)	7.02			
O=C1/C(=C/c2ccc(F)cc2)SC(=S)N1CCCNc1ccnc2cc(Cl)ccc12	7.88	2083.58	4.3 µg/mL (≈ 9.39 µM)	7.03			
O=C1/C(=C/c2ccc(Cl)cc2)SC(=S)N1CCCNc1ccnc2cc(Cl)ccc12	7.03	442.83	3.26 µg/mL (≈ 6.87 µM)	7.12			
CN(C)c1ccc(/C=C2\SC(=S)N(CCCNc3ccnc4cc(Cl)ccc34)C2=O)cc1	7.18	4195.05	6.35 µg/mL (≈ 13.1 µM)	7.31			
O=C1/C(=C/c2ccccc2[N+](=O)[O-])SC(=S)N1CCCNc1ccnc2cc(Cl)ccc12	7.08	639.19	3.3 µg/mL (≈ 6.8 µM)	7.42	4.15	6.25 µM (≈ 3.03 µg/mL)	< 4.00
O=C1/C(=C/c2ccccc2)SC(=S)N1CCNc1ccnc2cc(Cl)ccc12	6.98	29.16	8.21 µg/mL (≈ 19.3 µM)	7.23			
CCc1ccc(/C=C2\SC(=S)N(CCNc3ccnc4cc(Cl)ccc34)C2=O)cc1	7.02	17.51	6.73 µg/mL (≈ 14.8 µM)	7.37			
O=C1/C(=C/c2ccccn2)SC(=S)N1CCNc1ccnc2cc(Cl)ccc12	< 5.96		16.5 µg/mL (≈ 38.6 µM)	< 5.93			
O=C1/C(=C/c2ccc([N+](=O)[O-])cc2)SC(=S)N1CCNc1ccnc2cc(Cl)ccc12	6.08	56.19	12.8 µg/mL (≈ 27.1 µM)	6.06			
COc1cc(/C=C2\SC(=S)N(CCNc3ccnc4cc(Cl)ccc34)C2=O)cc(OC)c1OC	7.23	88.79	7.31 µg/mL (≈ 14.2 µM)	7.46			
O=C1CSC(=S)N1CCNc1ccnc2cc(Cl)ccc12	7.10	112.54	4.9 µg/mL (≈ 14.5 µM)	6.74			
O=C1CSC(=S)N1CCCNc1ccnc2cc(Cl)ccc12	7.35	88.3	8.16 µg/mL (≈ 23.2 µM)	6.70			
O=C1CSC(=S)N1CCCCNc1ccnc2cc(Cl)ccc12	7.24	75.44	6.21 µg/mL (≈ 17 µM)	6.62		12.5 µM (≈ 4.57 µg/mL)	
O=C1/C(=C/c2ccccc2)SC(=S)N1CCCCNc1ccnc2cc(Cl)ccc12	6.82	113.53	4.03 µg/mL (≈ 8.88 µM)	7.36			
CCc1ccc(/C=C2\SC(=S)N(CCCCNc3ccnc4cc(Cl)ccc34)C2=O)cc1	6.84	102.86	6.21 µg/mL (≈ 12.9 µM)	7.26			
O=C1/C(=C/c2ccncc2)SC(=S)N1CCCCNc1ccnc2cc(Cl)ccc12	6.51	60.39	6.3 µg/mL (≈ 13.8 µM)	7.03			
O=C1/C(=C/c2ccco2)SC(=S)N1CCCCNc1ccnc2cc(Cl)ccc12	6.82	92.72	2.78 µg/mL (≈ 6.26 µM)	7.46	4.15	6.25 µM (≈ 2.77 µg/mL)	< 4.00
O=C1/C(=C/c2ccc([N+](=O)[O-])cc2)SC(=S)N1CCCCNc1ccnc2cc(Cl)ccc12	7.05	3720.88	17.3 µg/mL (≈ 34.7 µM)	7.40			
CN(C)c1ccc(/C=C2\SC(=S)N(CCCCNc3ccnc4cc(Cl)ccc34)C2=O)cc1	7.26	422.41	4.23 µg/mL (≈ 8.51 µM)	7.51			
COc1cc(/C=C2\SC(=S)N(CCCCNc3ccnc4cc(Cl)ccc34)C2=O)cc(OC)c1OC	7.15	110.08	3.93 µg/mL (≈ 7.22 µM)	7.37		12.5 µM (≈ 6.8 µg/mL)	
COc1ccc(/C=C2\SC(=S)N(CCCCNc3ccnc4cc(Cl)ccc34)C2=O)c2ccccc12	6.55	356.27	4.05 µg/mL (≈ 7.58 µM)	6.55	< 4.00	6.25 µM (≈ 3.34 µg/mL)	< 4.00
COc1cc(/C=C2\SC(=S)N(CCCNc3ccnc4cc(Cl)ccc34)C2=O)cc(OC)c1OC	7.37	193.92	3.33 µg/mL (≈ 6.28 µM)	7.25			
COc1ccc(/C=C2\SC(=S)N(CCCNc3ccnc4cc(Cl)ccc34)C2=O)c2ccccc12	7.23	64.55	2.65 µg/mL (≈ 5.1 µM)	7.04			
CCN(CC)CCCC(C)Nc1ccnc2cc(Cl)ccc12 (stereo not drawn) [CHLOROQUINE]			4.3 µg/mL (≈ 13.4 µM)				
NNC(=O)c1ccncc1 [ISONIAZID]					< 4.00	0.217 µM (≈ 0.0298 µg/mL)	< 4.00
CO[C@H]1/C=C/O[C@@]2(C)Oc3c(C)c(O)c4c(O)c(c(/C=N/N5CCN(C)CC5)c(O)c4c3C2=O)NC(=O)/C(C)=C\C=C\[C@H](C)[C@H](O)[C@@H](C)[C@@H](O)[C@@H](C)[C@H](OC(C)=O)[C@@H]1C [RIFAMPIN]					< 4.00	0.243 µM (≈ 0.2 µg/mL)	< 4.00
